Measurements reported in ChEMBL document CHEMBL3734720, “Synthesis of thiophene-thiosemicarbazone derivatives and evaluation of their in vitro and in vivo antitumor activities” (Eur J Med Chem, 2015).

What was measured:
NCI-H460 = assay: Antiproliferative activity against human NCI-H460 cells assessed as growth inhibition after 48 hrs by SRB assay; type: functional; settings: NCI-H460, 48 h
How it was run: (§1)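 Cells exposed 48 h at 37 °C, 5% CO2 to 0.25, 2.5, 25 and 250 µg/mL in DMSO/RPMI (final DMSO 0.1%); doxorubicin standard at 0.025–25 µg/mL. Plates fixed with 50% TCA before (T0) and after treatment; protein content read by sulforhodamine B at 540 nm. GI50 (µM) from nonlinear regression of concentration–response curves; triplicate.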

[1] = Antiproliferative activity against human HaCaT cells assessed as growth inhibition after 48 hrs by SRB assay; type: cell-based; how it was run: as §1
[2] = Antiproliferative activity against human PC3 cells assessed as growth inhibition after 48 hrs by SRB assay; type: functional; settings: PC-3, 48 h; how it was run: as §1
MCF7 = assay: Antiproliferative activity against human MCF7 cells assessed as growth inhibition after 48 hrs by SRB assay; type: functional; settings: MCF7, 48 h; how it was run: as §1
[3] = Antiproliferative activity against human UACC62 cells assessed as growth inhibition after 48 hrs by SRB assay; type: functional; settings: UACC-62, 48 h; how it was run: as §1
U-251 = assay: Antiproliferative activity against human U251 cells assessed as growth inhibition after 48 hrs by SRB assay; type: functional; settings: U-251, 48 h; how it was run: as §1
K562 = assay: Antiproliferative activity against human K562 cells assessed as growth inhibition after 48 hrs by SRB assay; type: functional; settings: K562, 48 h; how it was run: as §1
786-0 [4] = assay: Antiproliferative activity against human 786-0 cells assessed as growth inhibition after 48 hrs by SRB assay; type: functional; settings: 786-0, 48 h; how it was run: as §1
HT-29 = assay: Antiproliferative activity against human HT-29 cells assessed as growth inhibition after 48 hrs by SRB assay; type: functional; settings: HT-29, 48 h; how it was run: as §1
[5] = Antiproliferative activity against human NCI-ADR-RES cells assessed as growth inhibition after 48 hrs by SRB assay; type: functional; how it was run: as §1
786-0 [6] = assay: Cell cycle arrest in human 786-0 cells assessed as reduction in G1 phase at 1.25 nM after 24 hrs by propidium iodide based flow cytometric analysis (reference value: 46.7 +/- 0.8%); type: functional; set-up: scale not given: the % may be the effect or the level left
786-0 [7] = assay: Cell cycle arrest in human 786-0 cells assessed as accumulation at G2/M phase at 1.25 nM after 24 hrs by propidium iodide based flow cytometric analysis (reference value: 35.7 +/- 0.9%); type: functional
786-0 [8] = assay: Cell cycle arrest in human 786-0 cells assessed as accumulation at S phase at 1.25 nM after 24 hrs by propidium iodide based flow cytometric analysis (reference value: 14.6 +/- 1.3%); type: functional
786-0 [9] = assay: Cell cycle arrest in human 786-0 cells assessed as accumulation at Sub G1 phase at 1.25 nM after 24 hrs by propidium iodide based flow cytometric analysis (reference value: 3.0 +/- 0.7%); type: functional
[10] = Antitumor activity against mouse EAT implanted in Balb/C mouse assessed as change in paw volume at 40 mg/kg, po administered on day 3 post tumor inoculation measured on day 9 by plethysmometer analysis (reference value: 95.5 +/- 5.2%); type: functional
[11] = Antitumor activity against mouse EAT implanted in Balb/C mouse assessed as change in paw volume at 40 mg/kg, po administered on day 3 post tumor inoculation measured on day 12 by plethysmometer analysis (reference value: 125.5 +/- 7.5%); type: functional
[12] = Antitumor activity against mouse EAT implanted in Balb/C mouse assessed as change in paw volume at 40 mg/kg, po administered on day 3 post tumor inoculation measured on day 15 by plethysmometer analysis (reference value: 166.5 +/- 6.0%); type: functional
[13] = Antitumor activity against mouse EAT implanted in Balb/C mouse assessed as change in paw volume at 40 mg/kg, po administered on day 3 post tumor inoculation measured on day 3 by plethysmometer analysis (reference value: 40.2 +/- 7.0%); type: functional
[14] = Antitumor activity against mouse EAT implanted in Balb/C mouse assessed as change in paw volume at 40 mg/kg, po administered on day 3 post tumor inoculation measured on day 6 by plethysmometer analysis (reference value: 86.1 +/- 5.7%); type: functional
[15] = Antitumor activity against mouse EAT implanted in Balb/C mouse assessed as change in paw volume at 3 mg/kg, ip administered on day 3 post tumor inoculation measured on day 3 by plethysmometer analysis (reference value: 40.2 +/- 7.0%); type: functional
[16] = Antitumor activity against mouse EAT implanted in Balb/C mouse assessed as change in paw volume at 3 mg/kg, ip administered on day 3 post tumor inoculation measured on day 6 by plethysmometer analysis (reference value: 86.1 +/- 5.7%); type: functional
[17] = Antitumor activity against mouse EAT implanted in Balb/C mouse assessed as change in paw volume at 3 mg/kg, ip administered on day 3 post tumor inoculation measured on day 12 by plethysmometer analysis (reference value: 125.5 +/- 7.5%); type: functional
[18] = Antitumor activity against mouse EAT implanted in Balb/C mouse assessed as change in paw volume at 3 mg/kg, ip administered on day 3 post tumor inoculation measured on day 15 by plethysmometer analysis (reference value: 166.5 +/- 6.0%); type: functional
[19] = Antitumor activity against mouse EAT implanted in Balb/C mouse assessed as change in paw volume at 3 mg/kg, ip administered on day 3 post tumor inoculation measured on day 9 by plethysmometer analysis (reference value: 95.5 +/- 5.2%); type: functional

SMILES	GI50 (NCI-H460)	GI50 (MCF7)	GI50 (U-251)	GI50 (K562)	GI50 (786-0 [4])	GI50 (HT-29)	GI50 at 48 h [1]	GI50 [2]	GI50 [3]	GI50 [5]	other results
S=C(N/N=C/c1cccs1)Nc1ccccc1	> 100 µM	94.6 µM	74.7 µM	16.7 µM	50.4 µM	> 100 µM	> 100 µM	> 100 µM	> 100 µM	> 100 µM	–
COc1ccc(NC(=S)N/N=C/c2cccs2)cc1	> 100 µM	> 100 µM	> 100 µM	1.7 µM	> 100 µM	> 100 µM	> 100 µM	> 100 µM	> 100 µM	> 100 µM	–
COc1cc2c(c(OC)c1OC)-c1ccc(OC)c(=O)cc1[C@@H](NC(C)=O)CC2 [COLCHICINE]	–	–	–	–	–	–	–	–	–	–	Activity (786-0 [6]): 21.5%; Activity (786-0 [7]): 57.5%; Activity (786-0 [8]): 12.6%; Activity (786-0 [9]): 8.9%
C=CCNC(=S)N/N=C/c1cccs1	> 100 µM	> 100 µM	> 100 µM	6 µM	21.2 µM	> 100 µM	> 100 µM	> 100 µM	> 100 µM	> 100 µM	–
S=C(NCCc1ccccc1)N/N=C/c1cccs1	> 100 µM	> 100 µM	> 100 µM	> 100 µM	> 100 µM	> 100 µM	> 100 µM	> 100 µM	> 100 µM	> 100 µM	–
CN1C(C(=O)Nc2ccccn2)=C(O)c2ccccc2S1(=O)=O [PIROXICAM]	–	–	–	–	–	–	–	–	–	–	Activity [10]: 52.3%; Activity [11]: 34.9%; Activity [12]: 47.3%; Activity [13]: 42.2%; Activity [14]: 57.2%
CCc1ccc(NC(=S)N/N=C/c2cccs2)cc1	> 100 µM	> 100 µM	> 100 µM	1.6 µM	82.6 µM	> 100 µM	17.6 µM	> 100 µM	> 100 µM	> 100 µM	–

Now from value to molecule, other results behind:

GI50 (NCI-H460)	GI50 (MCF7)	GI50 (U-251)	GI50 (K562)	GI50 (786-0 [4])	GI50 (HT-29)	SMILES	GI50 at 48 h [1]	GI50 [2]	GI50 [3]	GI50 [5]	other results
> 100 µM	> 100 µM	8.3 µM	2 µM	7.4 µM	> 100 µM	S=C(N/N=C/c1cccs1)Nc1ccc(Cl)cc1	14.7 µM	> 100 µM	15.8 µM	2.8 µM	–
> 100 µM	> 100 µM	12.7 µM	1.8 µM	15.2 µM	> 100 µM	S=C(N/N=C/c1cccs1)Nc1cccc2ccccc12	82.4 µM	> 100 µM	> 100 µM	6.6 µM	–
80.6 µM	38.6 µM	12.6 µM	< 0.9 µM	19.5 µM	> 100 µM	Cc1ccc(NC(=S)N/N=C/c2cccs2)cc1	17.6 µM	29.7 µM	16.8 µM	4.8 µM	–
45.9 µM	> 100 µM	26 µM	16.4 µM	5.6 µM	> 100 µM	S=C(N/N=C/c1cccs1)Nc1cccnc1	45.4 µM	> 100 µM	> 100 µM	> 100 µM	–
< 0.046 µM	< 0.046 µM	< 0.046 µM	< 0.046 µM	< 0.046 µM	0.3 µM	COc1cccc2c1C(=O)c1c(O)c3c(c(O)c1C2=O)C[C@@](O)(C(=O)CO)C[C@@H]3O[C@H]1C[C@H](N)[C@H](O)[C@H](C)O1 [DOXORUBICIN]	< 0.046 µM	0.13 µM	0.05 µM	0.21 µM	Activity [15]: 43.7%; Activity [16]: 55.6%; Activity [17]: 39.6%; Activity [18]: 97.9%; Activity [19]: 69.8%
